Source: ChEMBL document CHEMBL5370635, “Structure-Based Design and Synthesis of Potent and Selective KRAS G12D Inhibitors” (ACS Med Chem Lett, 2023)

Columns and labels:
[1] = target: T1, GTPase KRas (Homo sapiens, UniProt P01116); assay: Thermal stabilization of wild-type GDP-bound KRAS (1 to 169 residues) (unknown origin) assessed as melting temperature incubated for 1 hrs by differential scanning fluorimetry assay
[2] = target: T2, GTPase KRas (Homo sapiens, UniProt P01116, G12D); assay: Inhibition of GDP-bound biotinylated-KRAS G12D mutant (1 to 169 residues) (unknown origin) assessed as suppression of SOS1-mediated nucleotide exchange by measuring reduction in KRAS G12D mutant-RAF RBD complex formation preincubated for 60 mins followed by SOS1 addition and further incubated for 60 mins and subsequent addition of KRAS G12D mutant-RAF RBD mixture measured after 30 to 60 mins by FRET assay
[3] = target: T1, GTPase KRas; assay: Inhibition of wild-type GDP-bound biotinylated-KRAS (unknown origin) assessed as suppression of SOS1-mediated nucleotide exchange by measuring reduction in KRAS-RAF RBD complex formation preincubated for 60 mins followed by SOS1 addition and further incubated for 60 mins and subsequent addition of KRAS-RAF RBD mixture measured after 30 to 60 mins by FRET assay
[4] = system: GTPase KRas (Homo sapiens), P01116 [G12D]; assay: Thermal stabilization of GDP-bound KRAS G12D mutant (1 to 169 residues) (unknown origin) assessed as melting temperature incubated for 1 hrs by differential scanning fluorimetry assay
[5] = target: T2, GTPase KRas; assay: Inhibition of KRAS G12D mutant in human ASPC1 cells assessed as reduction in ERK phosphorylation measured after 4 hrs by HTRF assay; type: cell-based
[6] = Antiproliferative activity against RAS initiative G12D cells assessed as reduction in cell viability after 5 days of treatment by Cell-Titer Glo assay; type: functional, cell-based; settings: Homo sapiens, 120 h
[7] = system: LS-513; assay: Antiproliferative activity against human LS-513 cells assessed as reduction in cell viability measured after 5 days by Cell-Titer Glo assay; type: functional, cell-based; settings: LS-513, 120 h
[8] = system: ASPC1; assay: Antiproliferative activity against human ASPC1 cells assessed as reduction in cell viability measured after 5 days by Cell-Titer Glo assay; type: functional, cell-based; settings: ASPC1, 120 h
Method in brief: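 AsPC-1 PDAC cells (KRAS G12D) grown in three-dimensional culture; viability read by Cell-Titer Glo luminescence.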

[9] = Antiproliferative activity against human GP2d cells assessed as reduction in cell viability measured after 5 days by Cell-Titer Glo assay; type: functional, cell-based; settings: 120 h
[10] = system: AGS; assay: Antiproliferative activity against human AGS cells assessed as reduction in cell viability measured after 5 days by Cell-Titer Glo assay; type: functional, cell-based; settings: 120 h
[11] = system: SK-LU-1; assay: Antiproliferative activity against human SK-LU-1 cells assessed as reduction in cell viability measured after 5 days by Cell-Titer Glo assay; type: functional, cell-based; settings: SK-LU-1, 120 h
[12] = system: HPAC; assay: Antiproliferative activity against human HPAC cells assessed as reduction in cell viability measured after 5 days by Cell-Titer Glo assay; type: functional, cell-based; settings: 120 h
[13] = system: HPAF-II; assay: Antiproliferative activity against human HPAF-II cells assessed as reduction in cell viability measured after 5 days by Cell-Titer Glo assay; type: functional, cell-based; settings: 120 h
[14] = Antiproliferative activity against human Panc 04.03 cells assessed as reduction in cell viability measured after 5 days by Cell-Titer Glo assay; type: functional, cell-based; settings: Panc 04.03, 120 h
[15] = Antiproliferative activity against human SNU-1033 cells assessed as reduction in cell viability measured after 5 days by Cell-Titer Glo assay; type: functional, cell-based; settings: SNU-1033, 120 h
[16] = Antiproliferative activity against RAS initiative wild-type cells assessed as reduction in cell viability after 5 days of treatment by Cell-Titer Glo assay; type: functional, cell-based; settings: Homo sapiens, 120 h
[17] = Selectivity ratio of IC50 for RAS initiative wild-type cells to IC50 for RAS initiative G12D cells; type: functional
[18] = Toxicity in human ASPC1 cell xenografted mouse at 3 to 20 mg/kg bid administered for 28 days; type: organism-based; settings: in vivo, 672 h, dose 3-20 mg/kg, time 28 day
Method in brief: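 Mice bearing AsPC-1 KRAS G12D PDAC xenografts dosed BID at 3, 10 or 20 mg/kg alongside a vehicle control group. Body weight change tracked over the treatment period together with tumour growth. Group means, n = 8, with SEM.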

[19] = system: ASPC1; assay: Antitumor activity against human ASPC1 cells xenografted in mouse assessed as inhibition of tumor growth at 20 mg/kg bid for 28 days relative to control; type: functional; design: scale not given: the % may be the effect or the level left; settings: time 28 day
Method in brief: (§1)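 Mice bearing AsPC-1 (KRAS G12D pancreatic ductal adenocarcinoma) xenografts were given repeated twice-daily doses of 3, 10 or 20 mg/kg alongside a vehicle control group, with n = 8 per group. Tumor growth inhibition or regression was assessed against vehicle, with body weight also tracked. Group means were reported with SEM, and P values were calculated versus vehicle.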

[20] = system: ASPC1; assay: Antitumor activity against human ASPC1 cells xenografted in mouse assessed as inhibition of tumor growth at 10 mg/kg bid for 28 days relative to control; type: functional; settings: ASPC1, 672 h, time 28 day, read-out: TGI; method in brief: as §1
[21] = system: ASPC1; assay: Antitumor activity against human ASPC1 cells xenografted in mouse assessed as inhibition of tumor growth at 3 mg/kg bid for 28 days relative to control; type: functional; settings: ASPC1, 672 h, time 28 day, read-out: TGI; method in brief: as §1
[22] = species: Homo sapiens; assay: Selectivity ratio of IC50 for wild-type GDP-bound biotinylated-KRAS (unknown origin) to IC50 for GDP-bound biotinylated-KRAS G12D mutant (1 to 169 residues) (unknown origin)
[23] = system: ASPC1; assay: Antitumor activity against human ASPC1 cells xenografted in mouse assessed as tumor regression at 20 mg/kg bid for 28 days relative to control; type: functional; settings: time 28 day; method in brief: as §1

Structure (SMILES) | ΔTm [1] | IC50 [2] | IC50 [3] | ΔTm [4] | IC50 [5] | other results
N#Cc1c(N)sc2c(F)ccc(-c3c(Cl)cc4c(N5C[C@H]6CC[C@@H](C5)N6)nc(OCC5(CN6CC[C@@H](F)C6)CC5)nc4c3F)c12 | 12 °C | 1 nM | 9.2 nM | 17.8 °C | 30 nM | 
C#Cc1c(F)ccc2cc(O)cc(-c3ncc4c(N5C[C@H]6CC[C@@H](C5)N6)nc(OC[C@@]56CCCN5C[C@H](F)C6)nc4c3F)c12 [MRTX-1133] |  |  |  |  |  | IC50 [6]: 16.4 nM; IC50 [7]: 8.1 nM; IC50 [8]: 11 nM; IC50 [9]: 0.4 nM; IC50 [10]: 3.2 nM; IC50 [11]: 2.7 nM; IC50 [12]: 4.2 nM; IC50 [13]: 14.9 nM; IC50 [14]: 27.6 nM; IC50 [15]: 4980 nM; IC50 [16]: 6470 nM; Ratio IC50 [17]: >100; Activity [18]: Non-Toxic; Activity [19]: 94%; inhibition in vivo at 10 mg/kg [20]: 83%; inhibition in vivo at 3 mg/kg [21]: 61%
Cc1cc(N)nc(-c2c(Cl)cc3c(N4C[C@H]5CC[C@@H](C4)N5)nc(OCC45CCCN4CCC5)nc3c2F)c1C(F)(F)F | 4.6 °C | 2.1 nM | 214 nM | 10.9 °C | 928 nM | 
Nc1cc2ccccc2c(-c2c(Cl)cc3c(N4C[C@H]5CC[C@@H](C4)N5)nc(OC[C@@]45CCCN4C[C@H](F)C5)nc3c2F)n1 | 0.8 °C | 12.8 nM | > 1000 nM | 4.3 °C | 2970 nM | 
Nc1cc2cccc(F)c2c(-c2c(Cl)cc3c(N4C[C@H]5CC[C@@H](C4)N5)nc(OC[C@@]45CCCN4C[C@H](F)C5)nc3c2F)n1 | 2.2 °C | 6 nM | > 1000 nM | 7.4 °C | 1030 nM | 
N#Cc1c(N)sc2c(F)ccc(-c3c(Cl)cc4c(N5C[C@H]6CC[C@@H](C5)N6)nc(OC[C@@]56CCCN5C[C@H](F)C6)nc4c3F)c12 | 13.4 °C | 0.98 nM | 4.2 nM | 20.2 °C | 4.3 nM | IC50 [6]: 33.4 nM; IC50 [7]: 7.5 nM; IC50 [8]: 15.1 nM; IC50 [9]: 0.2 nM; IC50 [10]: 1.2 nM; IC50 [11]: 1.4 nM; IC50 [12]: 3.4 nM; IC50 [13]: 14.2 nM; IC50 [14]: 58.6 nM; IC50 [15]: 1890 nM; IC50 [16]: 3440 nM; Ratio IC50 [17]: >100
N#Cc1c(N)sc2c(F)ccc(-c3cc4nc(OC[C@@]56CCCN5C[C@H](F)C6)nc(N5C[C@H]6CC[C@@H](C5)N6)c4cc3Cl)c12 | 9.4 °C | 1.5 nM | 11.6 nM | 16 °C | 42.9 nM | 
N#Cc1c(N)sc2c(F)ccc(-c3c(Cl)cc4c(N5C[C@H]6CC[C@@H](C5)N6)ncnc4c3F)c12 | 3.7 °C | 5.32 nM | > 1000 nM | 7.4 °C | 1080 nM | Ratio IC50 [22]: 188
Cc1cc(N)nc(-c2c(Cl)cc3c(N4C[C@H]5CC[C@@H](C4)N5)nc(OC[C@@H]4CCCN4C)nc3c2F)c1C(F)(F)F | 1.9 °C | 3.5 nM | > 1000 nM | 7.3 °C | 941 nM | Ratio IC50 [22]: > 286
N#Cc1c(N)sc2c(F)ccc(-c3c(C(F)(F)F)cc4c(N5C[C@H]6CC[C@@H](C5)N6)nc(OC[C@@]56CCCN5C[C@H](F)C6)nc4c3F)c12 | 8.3 °C | 0.86 nM | 3.9 nM | 20.8 °C | 2.1 nM | IC50 [6]: 5.8 nM; IC50 [7]: 2 nM; IC50 [8]: 3.5 nM; IC50 [9]: 0.2 nM; IC50 [10]: 0.7 nM; IC50 [11]: 0.5 nM; IC50 [12]: 1.8 nM; IC50 [13]: 7.2 nM; IC50 [14]: 10.6 nM; IC50 [15]: 623 nM; IC50 [16]: 978 nM; Ratio IC50 [17]: >100; Activity [18]: Non-Toxic; inhibition in vivo at 10 mg/kg [20]: 77%; inhibition in vivo at 3 mg/kg [21]: 51%; Activity [23]: 54%
Nc1nc2c(-c3c(Cl)cc4c(N5C[C@H]6CC[C@@H](C5)N6)nc(OC[C@@]56CCCN5C[C@H](F)C6)nc4c3F)ccc(F)c2s1 | 7.2 °C | 3.8 nM | 39.6 nM | 14.7 °C | 149 nM | 
Cc1cc(N)nc(-c2c(Cl)cc3c(N4C[C@H]5CC[C@@H](C4)N5)nc(OC[C@@]45CCCN4C[C@H](F)C5)nc3c2F)c1C(F)(F)F | 5.2 °C | 2.1 nM | 153 nM | 11.7 °C | 89.9 nM | 
CN1CCC[C@H]1COc1nc(N2C[C@H]3CC[C@@H](C2)N3)c2cc(Cl)c(-c3ccc(F)c4sc(N)c(C#N)c34)c(F)c2n1 | 10.3 °C | 1.3 nM | 17 nM | 17.1 °C | 138 nM | 
Cc1cc(N)nc(-c2c(Cl)cc3c(N4CCNC[C@@H]4C)nc(OC[C@@H]4CCCN4C)nc3c2F)c1C(F)(F)F | 1.4 °C | 76.9 nM | > 1000 nM | 2.6 °C | > 10000 nM | 
